# Sampled rows, rich in hits. Any-hit rate of the full collection: about 1.2%.
# Diaph act CS: compounds boosting diaphorase resazurin reduction – biochemical, uHTS, resorufin fluorescence, counter-screen for diaphorase-coupled primary assays, primary screen | 0.005% of 190,000 active | activation factor at 20 µM | AID 1229, 2008 | Diaphorase/resazurin coupled assay, 16 min; stronger effect = higher value; 1 = vehicle wells, 0 = NADH-free wells;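 active = diaphorase activity raised at least twofold by the compound at 20 µM; inactive = activation factor below 2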
#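 Material: purified diaphorase enzyme from Clostridium kluyveri / Medium: HEPES pH 7.4 buffer with MgCl2 and Tween 20 / Schedule: enzyme reaction of 16 min at room temperature / Measured by: resorufin fluorescence, excitation 544 nm, emission 590 nm / Evaluation: rise in resorufin formation, marking diaphorase activation or chemical reduction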
# G6PDH counter: L. mesenteroides G6PDH inhibitors, counter-screen for G6PDH-coupled screening assays, biochemical, Leuconostoc mesenteroides enzyme; glucose-6-phosphate dehydrogenase [Leuconostoc mesenteroides]; 0.12% of 200,000 active; AID 1020, 2008; inhibition, % at 5 µM; Purified L. mesenteroides G6PDH, diaphorase/resazurin coupled fluorescence, 45 min; in the data active = inhibition above about 50%
# HKDC1 inhibitor: HKDC1 hexokinase inhibitors, primary screen, biochemical, fluorescence, uHTS; Q2TB90; recombinant HKDC1, G6PDH/diaphorase resazurin coupled fluorescence; inhibition, % at 20 µM; 0.16% of 340,000 active; AID 493160, 2011;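 active = inhibition above about 35% when tested at 20 µM, limit read from the data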;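 also: plate controls were DMSO wells with enzyme for no effect and DMSO wells lacking enzyme for full effect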
#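 Test system: Recombinant HKDC1 (HK5) hexokinase enzyme, produced in-house | Input: HKDC1 at 5 µg/mL | Buffer or medium: Tris pH 8.0 buffer with MgCl2, Tween-20, BSA, BME | Schedule: 90 min reaction incubation at room temperature, dark | Technique: Resazurin-to-resorufin fluorescence via G6PDH and diaphorase coupling, 525/613 nm | Controls: DMSO wells with and without enzyme mix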
# PfG6PD inh: PfG6PD enzyme inhibitors, primary screen, biochemical, fluorescence intensity, uHTS. 0.78% of 350,000 active. glucose-6-phosphate dehydrogenase-6-phosphogluconolactonase (Plasmodium falciparum 3D7). PfGluPho enzyme, NADPH resazurin-diaphorase fluorescence. inhibition, % at 20 µM;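 active = inhibition reaching at least a set limit at 20 µM in the primary screen, cut at about 59% in these data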;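 also: 0% = DMSO wells with substrate and 100% = DMSO wells lacking glucose-6-phosphate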
# Diaph inh CS: diaphorase inhibitors and chemical oxidizers, primary screen, counter-screen for diaphorase-coupled primary assays, biochemical, uHTS, resorufin fluorescence. diaphorase resazurin-to-resorufin fluorescence, NADH, 16 min; bacterial (C. kluyveri) enzyme, not human. 0.69% of 190,000 active. inhibition, % at 20 µM;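 active = primary screen inhibition at 20 µM above a set limit, cut at about 50% in these data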;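 also: plate controls were DMSO with full reaction for no effect and wells lacking NADH for full effect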
#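 Test system: diaphorase enzyme from Clostridium kluyveri; amount: diaphorase at 0.14 U/mL in enzyme working solution; detection: fluorescence of resorufin formed from resazurin, Ex 544/Em 590 nm; times: reaction incubation of 16 min at room temperature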
# PfGluPho conf: PfG6PD inhibitors, hit retest, confirmation, biochemical, fluorescence intensity, single concentration | shares compounds with PfG6PD inh | recombinant PfGluPho, NADPH-diaphorase-resazurin fluorescence | 34% of 2,400 active | inhibition, % at 20 µM;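 active = inhibition of at least 50% at 20 µM in any single replicate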;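 also: 0% = DMSO with substrate and 100% = DMSO lacking glucose-6-phosphate substrate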
# Diaph ctr 10uM: diaphorase inhibitors and chemical oxidizers, confirmation, counter-screen for P. falciparum G6PD inhibitor project, biochemical, fluorescence intensity, 10 µM NADPH; diaphorase-coupled resazurin reduction, NADPH 10 uM; inhibition, % at 20 µM; 39% of 820 active; shares compounds with PfG6PD inh;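 active = average inhibition reaching 50% or more with the compound at 20 µM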;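 also: resorufin red fluorescence formed as diaphorase reduces resazurin using NADPH; 0% = DMSO with enzyme and 100% = DMSO without enzyme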
# Diaph ctr 30uM: diaphorase inhibitors and chemical oxidizers, confirmation, counter-screen for P. falciparum G6PD inhibitor project, biochemical, fluorescence intensity, 30 µM NADPH; inhibition, % at 20 µM; shares compounds with PfG6PD inh; 29% of 820 active; Diaphorase/resazurin coupled assay, resorufin fluorescence;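 active = inhibition averaging 50% or more, tested at 20 µM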;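 also: 0% = DMSO with enzyme and 100% = DMSO wells lacking diaphorase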
# Numbers without * were called inactive; . = no result given.
SMILES,Diaph act CS,G6PDH counter,HKDC1 inhibitor,PfG6PD inh,Diaph inh CS,PfGluPho conf,others
CC(C)Cn1c(N)c(C(=O)COC(=O)c2cc(-c3ccco3)nc3ccccc23)c(=O)n(C)c1=O,0.8,-14,24,71*,20,4,
O=C(CSc1nnc(-c2ccncc2)o1)Nc1cc(Cl)ccc1C(=O)O,.,.,-1,60*,.,28,
CCCNC(=O)COC(=O)/C=C/c1cccc(F)c1,1,2,-7,8,3,.,
FC(F)(F)c1ccccc1NC(=S)N1CCCC1,.,.,4,-7,.,.,
COc1ccc(C(C(=O)NC(C)(C)C)N(C(=O)CCC(=O)Nc2ccccn2)C2CCCCC2)cc1 (stereo unspecified),.,.,-1,6,.,.,
COc1ccc(NC(=O)NC2(C(=O)N3CCCC(C)C3)CCCCC2)cc1 (stereo unspecified),.,.,-7,3,.,.,
O=C(COc1ccccc1F)OCC(=O)c1ccc([N+](=O)[O-])cc1,.,.,-5,88*,.,52*,Diaph ctr 10uM=19;Diaph ctr 30uM=-1
COC(=O)[C@H]1C[C@@]2(O)CN(S(=O)(=O)c3ccc(C)cc3)C[C@@]2(OC(=O)NC2CC2)C[C@H]1C(=O)OC,.,.,.,-25,.,.,
CC1=C(n2nnc([N+](=O)[O-])n2)C(c2cccnc2)C(C#N)=C(N)O1 (stereo unspecified),0.8,8,21,84*,21,79*,Diaph ctr 10uM=48;Diaph ctr 30uM=49
Cc1[nH]c(-c2ccccn2)nc(=S)c1Cl,.,.,4,69*,.,5,
CC(OC(=O)CSc1ccc([N+](=O)[O-])cc1)C(=O)NCc1ccccc1 (stereo unspecified),.,.,5,66*,.,-24,
COc1ccc(C(=O)CC(Nc2ccc([N+](=O)[O-])cc2)c2ccc(OC)cc2)cc1 (stereo unspecified),0.7,-30,-6,6,28,.,
CC(=O)Nc1ccc2sn(-c3ccccc3)c(=O)c2c1,.,.,.,126*,.,105*,Diaph ctr 10uM=-12;Diaph ctr 30uM=11
CCOc1ccc(NC(=S)Nc2ccc3nsnc3c2)cc1,0.5,54*,7,64*,54*,13,
C(=Cc1c[nH]c2ccccc12)c1nccc2ccccc12,.,.,10,65*,.,4,
O=C1Nc2cc(C(=O)NCCCN3CCCC3)ccc2S/C1=C\c1ccccc1,.,.,1,105*,.,98*,Diaph ctr 10uM=-5;Diaph ctr 30uM=-16
O=C(COC(=O)/C=C/c1ccco1)NCCc1ccccc1,1,5,-3,8,2,.,
CCCn1c(SCC(=O)N2c3ccccc3Sc3ccccc32)nc2c1c(=O)n(C)c(=O)n2C,0.8,1,-2,8,16,.,
Nc1c(C(=O)Nc2ccc(F)cc2)sc(=S)n1-c1ccccc1F,0.9,13,-10,99*,9,56*,Diaph ctr 10uM=13;Diaph ctr 30uM=7
C=CCOc1c(Cl)cc(CNc2ccc(N(C)C)cc2)cc1OC,0.8,7,5,79*,24,51*,Diaph ctr 10uM=0;Diaph ctr 30uM=-3
CN(C)CCN1CC(O)=C(c2nc3ccccc3s2)C1=N,.,.,-3,-4,.,.,
C=CCc1cccc(/C=N/NC(=O)c2ccccc2OC)c1O,0.8,0,-8,79*,21,30,
Oc1ccc(/C=N/N2CCCCC2)c(O)c1O,.,.,-1,118*,.,92*,Diaph ctr 10uM=98*;Diaph ctr 30uM=96*
Cc1cccc(-n2c(C)c(-c3ccccc3)[nH]c2=S)c1,.,.,-5,47,.,.,
CC(=O)Nc1cc2c(cc1[N+](=O)[O-])-c1ccccc1C2O (stereo unspecified),.,.,8,81*,.,83*,Diaph ctr 10uM=34;Diaph ctr 30uM=6
SMILES,Diaph act CS,G6PDH counter,HKDC1 inhibitor,PfG6PD inh,Diaph inh CS,PfGluPho conf,others
Nc1nc2ccc(C(=O)Nc3ccc(N4CCOCC4)cc3)cc2s1,.,.,1,17,.,.,
C[C@@H]1CCCCO[C@@H](CN(C)C(=O)C2CCCCC2)[C@@H](C)CN([C@H](C)CO)C(=O)c2cc(NC(=O)NC3CCCCC3)ccc2O1,.,.,.,-15,.,.,
O=C1CCCC2=C1C(c1ccccc1)C1C(=O)c3ccccc3C1=N2 (stereo unspecified),0.8,13,-4,30,20,.,
O=C(CSc1ccccc1F)NCC(c1cccs1)N1CCOCC1 (stereo unspecified),.,.,4,1,.,.,
COc1ccc([C@H]2C[C@H](n3cc(C4CC4)nn3)[C@@H](O)CN2CC2CCCCC2)cc1,.,.,.,5,.,.,
COc1ccc(/C=N/NC(=O)c2ccc(C)cc2)cc1CN1CCN(c2ccc(F)cc2)CC1,0.9,0,-1,-11,13,.,
C/C(=N\Nc1nc2c(s1)CCCC2)c1ccc(Cl)cc1,1,-2,2,66*,5,-15,
N#Cc1ccc2sn(-c3ccccc3)c(=O)c2c1,.,.,.,126*,.,107*,Diaph ctr 10uM=-11;Diaph ctr 30uM=8
Nc1nc2c(s1)CCc1ccccc1-2,.,.,16,37,.,.,
COc1ccc(-c2c3c([nH]c(=S)c2C#N)CCC3)cc1,0.9,-17,3,64*,11,42,
COc1cc(C2Nc3ccc4ncccc4c3C3=C2C(=O)CC(C)(C)C3)cc(OC)c1O (stereo unspecified),0.6,45,4,35,41,.,
Cc1c(Cc2ccc3c(c2)OCO3)sc(NC(=O)c2ccccc2)c1C(N)=O,0.8,6,-1,3,18,.,
O=C(COc1cc(Cl)c(Cl)cc1Cl)N1CCN(c2ccccn2)CC1,1.2,-8,-5,11,-16,.,
N#C/C(=C\c1c(N2CCC(C(N)=O)CC2)nc2ccccn2c1=O)C(=O)NC1CCCCC1,.,.,-5,16,.,.,
COc1ccccc1CNC(=O)CN(C)S(=O)(=O)c1ccc(F)cc1,.,.,-6,-1,.,.,
CCOC(=O)c1c(OCC)[nH]c2c1cc(O)c1ccccc12,0.3,8,27,69*,74*,49*,Diaph ctr 10uM=21;Diaph ctr 30uM=25
O=[N+]([O-])c1ccc(N2CCN(c3ccc(O)cc3)CC2)cn1,.,.,5,62*,.,38,
NC(=S)NN=Cc1c[nH]c2nccnc12,.,.,.,76*,.,17,
CC(=O)CSc1ccc(-c2nc3cc(C)c(C)cc3[nH]2)cn1,.,6,-4,67*,.,20,

# High-throughput results deposited in PubChem by Sanford-Burnham Center for Chemical Genomics.
